Experimental data from ChEMBL document CHEMBL2057182, “Synthesis and biological evaluation of α-methylidene-δ-lactones with 3,4-dihydrocoumarin skeleton” (Bioorg Med Chem, 2012).
Values after ≈ are worked out from the molar mass of the structure shown.

Legend:
MCF7 = assay: Cytotoxicity against human MCF7 cells after 48 hrs by MTT assay; format: functional, cell-based; settings: MCF7, 48 h
How it was run: (§1)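 ECACC cells; leukemias in RPMI 1640, MCF-7 and HT-29 in DMEM, each with 10% heat-inactivated FBS plus penicillin/streptomycin, 37 °C, 5% CO2. 8 × 10^3 cells/well seeded, compounds added after 24 h at 10^-7 to 10^-3 M (DMSO diluted in medium) for 48 h. MTT 2 h, formazan dissolved in DMSO, A560 against untreated control. IC50 from concentration–response curves, mean ± SD of at least three experiments.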

HL-60 = assay: Cytotoxicity against human HL60 cells after 48 hrs by MTT assay; format: functional, cell-based; settings: HL-60, 48 h; how it was run: as §1
HT-29 = assay: Cytotoxicity against human HT-29 cells after 48 hrs by MTT assay; format: functional, cell-based; settings: HT-29, 48 h; how it was run: as §1
HUVEC = assay: Cytotoxicity against human HUVEC cells after 48 hrs by MTT assay; format: cell-based
How it was run: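 HUVECs cultured as the supplier directs, used at passages 3–8, 37 °C, 5% CO2. Seeded at 8 × 10^3/well, treated after 24 h with compounds at 10^-7 to 10^-3 M (DMSO diluted in complete medium) for 48 h. MTT 2 h, DMSO-solubilized formazan read at 560 nm against untreated cells. IC50 from concentration–response curves, at least three experiments.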

NALM-6 = assay: Cytotoxicity against human NALM6 cells after 48 hrs by MTT assay; format: functional, cell-based; settings: NALM-6, 48 h; how it was run: as §1
Staphylococcus aureus [1] = assay: Antibacterial activity against methicillin-sensitive Staphylococcus aureus ATCC 29213 incubated for 24 hrs followed by washout measured after 24 hrs by broth microdilution assay; format: functional; settings: ATCC 29213, 24 h
How it was run: (§2)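 MBC: after the 24 h broth microdilution MIC run (3.125–400.0 µg/mL in Mueller-Hinton broth, DMSO at most 2.0%), 10 µL from the MIC, 2× MIC and 4× MIC wells was subcultured into compound-free broth for 24 h. MBC is the lowest concentration with no visible growth, i.e. at least 99.9% kill of the original inoculum; bactericidal if MBC is at most 4× MIC.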

Staphylococcus aureus [2] = assay: Antibacterial activity against methicillin-sensitive Staphylococcus aureus ATCC 29213 after 24 hrs by broth microdilution assay; format: functional; settings: ATCC 29213, 24 h
How it was run: (§3)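 Broth microdilution in Mueller-Hinton broth, compounds from 20.0 mg/mL DMSO stocks tested over 3.125–400.0 µg/mL (eight twofold dilutions), DMSO at most 2.0% final. MIC is the lowest concentration inhibiting growth over 24 h culture, with turbidity equal to the A600 of a medium blank (0.06). Run under CLSI guidance with ATCC quality-control strains.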

Staphylococcus aureus [3] = assay: Antibacterial activity against methicillin-resistant Staphylococcus aureus A3 patient isolate after 24 hrs by broth microdilution assay; format: functional; settings: A3, 24 h; how it was run: as §3
Escherichia coli = assay: Antibacterial activity against Escherichia coli NCTC 8196 after 24 hrs by broth microdilution assay; format: functional; settings: NCTC 8196, 24 h
How it was run: (§4)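 MIC by broth microdilution per CLSI, compounds from 20.0 mg/mL DMSO stocks tested at 3.125–400.0 µg/mL (eight twofold dilutions) in Mueller-Hinton broth or RPMI-1640. MIC is the concentration that inhibits growth during 24 h culture, turbidity equal to blank A600 (0.06). Highest final DMSO 2.0%.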

Staphylococcus aureus [4] = assay: Antibacterial activity against methicillin-resistant Staphylococcus aureus A3 patient isolate incubated for 24 hrs followed by washout measured after 24 hrs by broth microdilution assay; format: functional; settings: A3, 24 h; how it was run: as §2
Pseudomonas aeruginosa = assay: Antibacterial activity against Pseudomonas aeruginosa NCTC 6749 after 24 hrs by broth microdilution assay; format: functional; settings: NCTC 6749, 24 h; how it was run: as §4
Staphylococcus aureus [5] = assay: Antibacterial activity against methicillin-resistant Staphylococcus aureus D5 patient isolate incubated for 24 hrs followed by washout measured after 24 hrs by broth microdilution assay; format: functional; settings: D5, 24 h; how it was run: as §2
Staphylococcus aureus [6] = assay: Antibacterial activity against methicillin-resistant Staphylococcus aureus D5 patient isolate after 24 hrs by broth microdilution assay; format: functional; settings: D5, 24 h; how it was run: as §3
Enterococcus faecalis = assay: Antibacterial activity against Enterococcus faecalis ATCC 29212 after 24 hrs by broth microdilution assay; format: functional; settings: ATCC 29212, 24 h; how it was run: as §4
Staphylococcus aureus [7] = assay: Antibacterial activity against methicillin-resistant Staphylococcus aureus A7 patient isolate after 24 hrs by broth microdilution assay; format: functional; settings: A7, 24 h; how it was run: as §3
Staphylococcus aureus [8] = assay: Antibacterial activity against methicillin-resistant Staphylococcus aureus A7 patient isolate incubated for 24 hrs followed by washout measured after 24 hrs by broth microdilution assay; format: functional; settings: A7, 24 h; how it was run: as §2
Candida albicans = assay: Antifungal activity against Candida albicans ATCC 10231 after 24 hrs by broth microdilution assay; format: functional; settings: ATCC 10231, 24 h; how it was run: as §4
[9] = Therapeutic index ratio of IC50 for human HUVEC cells to IC50 for human NALM6 cells; format: cell-based; settings: HUVEC cells versus NALM6 cells, read-out: Ratio IC50
[10] = Therapeutic index ratio of IC50 for human HUVEC cells to IC50 for human HL60 cells; format: cell-based; settings: HUVEC cells versus HL60 cells
[11] = Therapeutic index ratio of IC50 for human HUVEC cells to IC50 for human MCF7 cells; format: cell-based; settings: HUVEC cells versus MCF7 cells, read-out: Ratio IC50

Structure (SMILES) | IC50 (MCF7) | IC50 (HL-60) | IC50 (HT-29) | IC50 (HUVEC) | IC50 (NALM-6) | further results
C=C1C(=O)Oc2cc(OC)ccc2C1C (centres undefined) | 73 µM | 54.5 µM | 70 µM | 57.4 µM | 53.6 µM | 
C=C1C(=O)Oc2cc(OC)ccc2C1CCCC (centres undefined) | 7.1 µM | 5.4 µM | 10.2 µM | 5.1 µM | 6.2 µM | MBC (Staphylococcus aureus [1]): 100 µg/mL (≈ 406 µM); MIC (Staphylococcus aureus [2]): 50 µg/mL (≈ 203 µM); MIC (Staphylococcus aureus [3]): 50 µg/mL (≈ 203 µM); MIC (Escherichia coli): > 400 µg/mL; MBC (Staphylococcus aureus [4]): 100 µg/mL (≈ 406 µM); MIC (Pseudomonas aeruginosa): > 400 µg/mL; MBC (Staphylococcus aureus [5]): 200 µg/mL (≈ 812 µM); MIC (Staphylococcus aureus [6]): 50 µg/mL (≈ 203 µM); MIC (Enterococcus faecalis): 200 µg/mL (≈ 812 µM); MIC (Staphylococcus aureus [7]): 50 µg/mL (≈ 203 µM); MBC (Staphylococcus aureus [8]): 100 µg/mL (≈ 406 µM); MIC (Candida albicans): > 400 µg/mL
C=C1C(=O)Oc2cc(OC)ccc2C1C(C)C (centres undefined) | 0.87 µM | 0.56 µM | 1.7 µM | 3.12 µM | 0.85 µM | selectivity ratio [9]: 4; selectivity ratio [10]: 5.6; MIC (Escherichia coli): > 400 µg/mL; MIC (Pseudomonas aeruginosa): > 400 µg/mL; selectivity ratio [11]: 4; MIC (Candida albicans): > 400 µg/mL
C=CC1C(=C)C(=O)Oc2cc(OC)ccc21 (centres undefined) | 62 µM | 51.7 µM | 42 µM | 57.3 µM | 56.6 µM | 
C=C1C(=O)Oc2cc(OC)cc(OC)c2C1C (centres undefined) | 4.1 µM | 5.2 µM | 7.2 µM |  | 6 µM | 
C=C1C(=O)Oc2cc(OC)cc(OC)c2C1CCCC (centres undefined) | 3.3 µM | 3.4 µM | 5.2 µM |  | 4.6 µM | 
C=C1C(=O)Oc2cc(OC)cc(OC)c2C1C(C)C (centres undefined) | 2.1 µM | 1.3 µM | 2.2 µM |  | 3 µM | 
C=CC1C(=C)C(=O)Oc2cc(OC)cc(OC)c21 (centres undefined) | 6.2 µM | 8.4 µM | 5.9 µM |  | 9.3 µM | 
C=C1C(=O)Oc2cc3c(cc2C1C)OCO3 (centres undefined) | 40.9 µM | 59.4 µM | 38.4 µM |  | 60.7 µM | 
C=C1C(=O)Oc2cc3c(cc2C1CCCC)OCO3 (centres undefined) | 0.54 µM | 0.75 µM | 1.8 µM |  | 0.6 µM | 
C=C1C(=O)Oc2cc3c(cc2C1C(C)C)OCO3 (centres undefined) | 0.87 µM | 3.3 µM | 1.5 µM |  | 0.7 µM | 
C=CC1C(=C)C(=O)Oc2cc3c(cc21)OCO3 (centres undefined) | 9.8 µM | 7.85 µM | 6.2 µM |  | 7.82 µM | 
C=C1C(=O)Oc2ccc3ccccc3c2C1C (centres undefined) | 5.17 µM | 4.8 µM | 7.26 µM | 6.69 µM | 5.5 µM | 
C=C1C(=O)Oc2ccc3ccccc3c2C1CCCC (centres undefined) | 2.75 µM | 0.72 µM | 2.9 µM | 3.83 µM | 2.1 µM | MBC (Staphylococcus aureus [1]): 12.5 µg/mL (≈ 46.9 µM); MIC (Staphylococcus aureus [2]): 6.25 µg/mL (≈ 23.5 µM); MIC (Staphylococcus aureus [3]): 3.12 µg/mL (≈ 11.7 µM); MIC (Escherichia coli): > 400 µg/mL; MBC (Staphylococcus aureus [4]): 6.25 µg/mL (≈ 23.5 µM); MIC (Pseudomonas aeruginosa): > 400 µg/mL; MBC (Staphylococcus aureus [5]): 6.25 µg/mL (≈ 23.5 µM); MIC (Staphylococcus aureus [6]): 3.12 µg/mL (≈ 11.7 µM); MIC (Enterococcus faecalis): 25 µg/mL (≈ 93.9 µM); MIC (Staphylococcus aureus [7]): 6.25 µg/mL (≈ 23.5 µM); MBC (Staphylococcus aureus [8]): 6.25 µg/mL (≈ 23.5 µM); MIC (Candida albicans): > 400 µg/mL
C=C1C(=O)Oc2ccc3ccccc3c2C1C(C)C (centres undefined) | 0.48 µM | 0.7 µM | 2.67 µM | 4.03 µM | 0.72 µM | selectivity ratio [9]: 5.6; selectivity ratio [10]: 5.8; MIC (Escherichia coli): > 400 µg/mL; MIC (Pseudomonas aeruginosa): > 400 µg/mL; selectivity ratio [11]: 8; MIC (Candida albicans): > 400 µg/mL
C=CC1C(=C)C(=O)Oc2ccc3ccccc3c21 (centres undefined) | 4.7 µM | 5.7 µM | 9.7 µM | 6.1 µM | 6 µM | 
C=C1C(=O)Oc2ccc3ccc(O)cc3c2C1C (centres undefined) | 6.22 µM | 5.81 µM | 4.3 µM |  | 5.77 µM | 
C=C1C(=O)Oc2ccc3ccc(O)cc3c2C1CCCC (centres undefined) | 1.88 µM | 0.62 µM | 1.73 µM |  | 0.56 µM | 
C=C1C(=O)Oc2ccc3ccc(O)cc3c2C1C(C)C (centres undefined) | 0.36 µM | 0.58 µM | 0.49 µM |  | 0.59 µM | 
C=CC1C(=C)C(=O)Oc2ccc3ccc(O)cc3c21 (centres undefined) | 4.8 µM | 3.43 µM | 6.5 µM |  | 0.79 µM | 
